In PubChem BioAssay:
Active and inactive are the calls of the source.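 Rule for the calls, unless noted: active = inhibition above 20% together with a positive visual image hit; inconclusive = visual image hit but inhibition not above 20%; inactive = no visual image hit.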

Tests used:
[1] = inhibitors of TNFa-induced NFkB p65 translocation, primary screen, imaging, HUVEC, MLSMR starter and 10KST1 sets (AID 438); details: HUVEC TNFa-induced p65 nuclear translocation; cell count: measured here: nuclei count (cytotoxicity indicator), at 2.08 µM; inhibition: at 2 µM, stronger effect = higher value, 0% TNFa-plus-vehicle, 100% no-TNFa wells;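 note: compound added about 3h40 before a 20 min TNFalpha stimulation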;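 for inhibition: signal is the nuclear over cytoplasmic p65 intensity ratio per well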
[2] = inhibitors of E-selectin induction by TNFa, primary screen, imaging, HUVEC, immunofluorescence, MLSMR starter and 10KST1 sets (AID 487;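 active = visually confirmed hit in the image check and inhibition above 20%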;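 for inhibition: signal is fraction of cell area covered by stained E-selectin grains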;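 for nuclei count: 100% = median nuclei count of all wells on the same plate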); details: HUVEC TNFalpha-induced E-selectin immunofluorescence imaging, at 2 µM; inhibition: stronger effect = higher value; nuclei count: measured here: cell number, toxicity
[3] = DUSP6 inhibitors restoring Erk phosphorylation by chemical complementation, primary imaging in DUSP6-transfected HeLa (AID 609;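 active = compounds giving at least 50% inhibition in the cell-based MKP-3 phosphatase rescue imaging test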;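 for inhibition: phospho-Erk level distribution per well compared with pooled transfected vehicle control wells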); details: HeLa MKP-3 transfected, phospho-Erk imaging KS statistic, at 10 µM, cells stimulated with TPA for 15 min
[4] = biological target: Dual specificity protein phosphatase 6 (Homo sapiens) (UniProt Q16828); assay: as above; details: HeLa MKP-3 transfected, phospho-Erk imaging KS statistic; at 10 µM; stronger effect = higher value; cells stimulated with TPA for 15 min
Chain of Dual specificity protein phosphatase 6 (Homo sapiens) (Q16828 whole entry, looked up): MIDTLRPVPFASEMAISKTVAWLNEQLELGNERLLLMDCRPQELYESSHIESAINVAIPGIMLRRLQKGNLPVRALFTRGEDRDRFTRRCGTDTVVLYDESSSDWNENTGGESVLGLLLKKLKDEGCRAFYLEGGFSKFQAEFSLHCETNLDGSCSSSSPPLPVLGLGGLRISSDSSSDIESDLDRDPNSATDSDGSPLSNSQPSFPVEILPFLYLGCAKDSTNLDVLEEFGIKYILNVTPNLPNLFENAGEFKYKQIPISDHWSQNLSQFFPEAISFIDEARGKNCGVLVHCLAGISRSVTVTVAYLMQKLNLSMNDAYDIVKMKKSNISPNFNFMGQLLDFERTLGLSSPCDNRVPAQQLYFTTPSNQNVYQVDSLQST

[5] = biological target: Voltage-gated potassium channel subunit beta-2 (Rattus norvegicus) (UniProt P62483); assay: KvBeta enzyme negative modulators, primary screen, biochemical, NADPH fluorescence (AID 622;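 active = fluorescence slope higher than the sample average by over 3 SD, cut at about -0.22 in these data, passing the limit was not always enough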;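 note: slope of raw intensity against log time taken from 70 to 1610 s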); details: recombinant KvBeta, 4-cyanobenzaldehyde reduction, at 10 µM, stronger effect = higher value
Chain of Voltage-gated potassium channel subunit beta-2 (Rattus norvegicus) (P62483 whole entry, looked up): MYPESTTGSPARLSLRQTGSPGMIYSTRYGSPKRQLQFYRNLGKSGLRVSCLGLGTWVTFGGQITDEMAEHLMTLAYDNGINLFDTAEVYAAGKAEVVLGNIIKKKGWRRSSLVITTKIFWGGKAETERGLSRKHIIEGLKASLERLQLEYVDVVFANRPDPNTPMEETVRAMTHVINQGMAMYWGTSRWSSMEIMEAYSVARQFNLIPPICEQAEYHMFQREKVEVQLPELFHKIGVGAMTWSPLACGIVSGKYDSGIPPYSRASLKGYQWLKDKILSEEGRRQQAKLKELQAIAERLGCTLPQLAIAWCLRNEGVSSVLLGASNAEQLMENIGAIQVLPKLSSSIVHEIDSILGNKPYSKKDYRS

[6] = biological target: Voltage-gated potassium channel subunit beta-2 (Rattus norvegicus) (UniProt P62483); assay: KvBeta positive modulators, primary screen, biochemical, NADPH fluorescence (AID 623;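 active = NADPH fluorescence slope more negative than the mean of all samples by about 3 SD, 99.7% confidence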;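 note: fluorescence intensity change per second fitted from 20 to 320 s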); details: Recombinant KvBeta, NADPH fluorescence decrease slope, 10 min; at 10 µM; stronger effect = lower value
[7] = biological target: Alpha-2C adrenergic receptor (Homo sapiens) (UniProt P18825); assay: modulators of alpha2C/GIRK thallium flux, primary screen, cell-based, HEK293 alpha2C/GIRK1/2 (AID 624;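 active = fluorescence slope after compound addition differing from the mean of all screened samples at 99.7% confidence, in either direction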;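 note: slope of fluorescence ratio to pre-addition baseline per second over 15 to 24 s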); details: thallium flux BTC fluorescence, at 10 µM, actives lie on both sides
Chain of Alpha-2C adrenergic receptor (Homo sapiens) (P18825 whole entry, looked up): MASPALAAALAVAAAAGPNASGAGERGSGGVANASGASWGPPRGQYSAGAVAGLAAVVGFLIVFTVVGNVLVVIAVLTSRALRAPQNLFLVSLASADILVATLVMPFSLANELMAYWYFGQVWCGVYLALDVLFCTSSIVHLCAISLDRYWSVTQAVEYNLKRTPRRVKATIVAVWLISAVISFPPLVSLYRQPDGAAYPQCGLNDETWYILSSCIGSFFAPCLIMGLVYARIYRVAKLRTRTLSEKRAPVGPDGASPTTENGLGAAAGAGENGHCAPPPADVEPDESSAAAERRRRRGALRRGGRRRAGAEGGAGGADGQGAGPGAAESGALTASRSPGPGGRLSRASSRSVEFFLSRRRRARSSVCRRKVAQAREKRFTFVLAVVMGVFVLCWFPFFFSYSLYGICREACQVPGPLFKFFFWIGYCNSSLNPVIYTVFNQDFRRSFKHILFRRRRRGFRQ

[8] = inhibitors of larval lipid processing in zebrafish, primary screen, whole organism, PED6 fluorescence, gall bladder and intestine (AID 686;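 active = a full or partial loss of lipid-probe fluorescence in the fish gall bladder, intestine or both, judged by eye; inactive = no fluorescence loss, or compound toxic to the fish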;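 note: larvae 5 to 7 days old with five fish per well; signal comes from phospholipase A2 cleavage of quenched PED6 carried via bile; overnight exposure to compound and PED6 before scoring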); details: Zebrafish larvae PED6 lipid processing, fluorescence scoring; screened at 20 µM (by protocol)
Summary of the method: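 system = live zebrafish larvae aged 5-7 days, whole organism | probe or stimulus = ingested quenched lipid PED6 at 100 nM | doses = 20 µM single dose | timing = overnight exposure | detection = fluorescence microscopy with visual scoring of gall bladder and intestine | read-out = visual per-well fluorescence inhibition score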

[9] = inhibitors of Chlamydomonas gravitaxis, primary screen, whole organism, Chlamydomonas reinhardtii, WT vs cilia-less mutant, absorbance, 96-well (AID 463189;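 active = inhibition at or above 50% relative to wild type and mutant plate controls; inactive = inhibition below 50%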;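 note: 0% = wild type cc124 cells in DMSO and 100% = ciliumless bld1 mutant cells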); details: OD600 absorbance, 2 days, at 10 µM, stronger effect = higher value
[10] = measured here: cell density z-score
[11] = measured here: nuclear c-Myc green intensity z-score
[12] = measured here: nuclear pErk red intensity z-score, stronger effect = higher value

Structure (SMILES) | cell count [1] | inhibition [1] | inhibition [2] | nuclei count [2] [%] | z-score [3, 10] | z-score [3, 11] | z-score [3, 12] | inhibition [4] | fluorescence slope [5] | NADPH fluorescence slope [6] | slope [7] | outcome [8] | inhibition [9]
Cc1nc(-c2c(-c3ccc(O)cc3O)noc2C(F)(F)F)cs1 | 518 | -18.3% (inactive) | -135% (inactive) | 163 | 0.818 | -0.387 | 0.0899 | 20.2% (inactive) | -0.468 (inactive) | -0.000226 (inactive) | 0.00467 (inactive) | inactive | 20.1% (inactive)
CCOc1ccc(Br)cc1CC(=O)O | 280 | -20.4% (inactive) | -108% (inactive) | 90.5 | -0.00622 | -0.788 | -0.945 | 14% (inactive) | -0.486 (inactive) | -0.000116 (inactive) | 0.00651 (inactive) | inactive | -8.79% (inactive)
N#CC1=C(N)NC(SCc2ccc(F)cc2)=C(C#N)C12CCCCC2 | 614 | -15.5% (inactive) | 24.8% (inactive) | 164 | -0.696 | -0.0167 | -0.195 | 6.04% (inactive) | -0.404 (inactive) | -4.7e-05 (inactive) | 0.0043 (inactive) | inactive | -1.21% (inactive)
COc1ccc(/C(O)=C2\C(=O)C(=O)N(CCN(C)C)C2c2cccc(OC)c2OC)cc1 (stereo not given) | 614 | -5.4% (inactive) | -56.5% (inactive) | 192 | 0.97 | 0.147 | -0.253 | 9.61% (inactive) | -0.338 (inactive) | -2.9e-05 (inactive) | 0.00479 (inactive) | inactive | -2.59% (inactive)
COc1ccc(-c2cc3nc4n(c(=O)c3s2)CCOC4)cc1 | 561 | -7.1% (inactive) | 30.7% (inactive) | 157 | -0.862 | -0.643 | -0.319 | -5.26% (inactive) | -0.185 (inactive) | -1.6e-05 (inactive) | 0.0053 (inactive) | inactive | 7.02% (inactive)
Cc1nnc(SCCC#N)n(CCC#N)c1=O | 585 | -13.5% (inactive) | 24.6% (inactive) | 164 | -0.25 | 0.45 | 2.53 | 1.12% (inactive) | -0.396 (inactive) | -3e-05 (inactive) | 0.00584 (inactive) | inactive | 7.85% (inactive)
Cc1ccccc1-c1nn2c(-c3ccccc3)nnc2s1 | 590 | -20% (inactive) | -150% (inactive) | 149 | 0.229 | -1.66 | 0.142 | -2.47% (inactive) | -0.451 (inactive) | -6e-05 (inactive) | 0.00655 (inactive) | inactive | 92.9% (active)
COc1cc(-c2nn3c(COc4ccccc4)nnc3s2)cc(OC)c1OC | 497 | -2.1% (inactive) | -95% (inactive) | 105 | -0.725 | 2.38 | 0.000132 | -4.27% (inactive) | -0.417 (inactive) | -1.5e-06 (inactive) | 0.00817 (inactive) | inactive | -11% (inactive)
C=C(C)CSC1=C(C#N)C(c2ccsc2)CC(=O)N1 (stereo not given) | 486 | -5% (inactive) | 8.3% (inactive) | 121 | -1 | -0.892 | 0.991 | -5.89% (inactive) | -0.512 (inactive) | -6.2e-05 (inactive) | 0.00453 (inactive) | inactive | 13% (inactive)
COC(=O)c1cc2c(=O)n3cccc(C)c3nc2n(Cc2cccnc2)c1=N | 626 | -15% (inactive) | -113% (inactive) | 159 | 2.59 | -0.798 | -0.054 | 25.7% (inactive) | -0.523 (inactive) | -3.6e-05 (inactive) | 0.00531 (inactive) | inactive | 32.4% (inactive)
C=C1c2cc(OC)ccc2NC(=O)N1CC | 611 | 0.3% (inactive) | -36.5% (inactive) | 127 | 0.269 | 0.973 | -0.0863 | -4.7% (inactive) | -0.452 (inactive) | -0.0002 (inactive) | 0.00447 (inactive) | inactive | 5.59% (inactive)
CCCCNC(=O)N(C)c1nncnc1C(=O)NC | 491 | -10.8% (inactive) | -190% (inactive) | 191 | 0.256 | -0.788 | 0.32 | -7.28% (inactive) | -0.37 (inactive) | -2.2e-05 (inactive) | 0.00552 (inactive) | inactive | -1.96% (inactive)
O=c1[nH]cnc2cc(-c3ccccc3)sc12 | 526 | -9.9% (inactive) | -20.4% (inactive) | 168 | 0.45 | -1.43 | 0.87 | 21% (inactive) | -0.351 (inactive) | -9.5e-06 (inactive) | 0.00529 (inactive) | inactive | -1.84% (inactive)
CSc1nc(N)nc(SCC(=O)CC(=O)OC(C)C)c1C#N | 553 | -7.1% (inactive) | -118% (inactive) | 212 | 0.352 | -0.157 | -2.15 | 16.8% (inactive) | -0.372 (inactive) | -4.1e-07 (inactive) | 0.00422 (inactive) | inactive | 11.6% (inactive)
O=C1CC(c2ccco2)CC(O)=C1C=Nc1cc(Cl)ccc1O (stereo not given) | 416 | -17% (inactive) | -77.9% (inactive) | 152 | -1.18 | -0.564 | 1.32 | 1.04% (inactive) | -0.386 (inactive) | -5.2e-05 (inactive) | 0.00522 (inactive) | inactive | 17.7% (inactive)
N#Cc1c(SCC(N)=O)nsc1SCc1ccc(Cl)cc1 | 633 | -17.9% (inactive) | -60.5% (inactive) | 148 | 0.999 | -1.2 | -0.0749 | 17.7% (inactive) | -0.406 (inactive) | -1.2e-05 (inactive) | 0.00612 (inactive) | inactive | 26.4% (inactive)
O=C(NCc1ccco1)c1cnn2c1NC(c1ccccc1)CC2C(F)(F)F (stereo not given) | 479 | -5.5% (inactive) | -25.8% (inactive) | 107 | -0.862 | 0.861 | -0.0535 | -2.07% (inactive) | -0.53 (inactive) | -4e-05 (inactive) | 0.0056 (inactive) | inactive | -7.85% (inactive)
Cn1c(NCCN2CCCCC2)cc(=O)n(C)c1=O | 625 | 4.3% (inactive) | -24.8% (inactive) | 125 | 1.35 | -0.0759 | -0.233 | -1.12% (inactive) | -0.492 (inactive) | -0.000171 (inactive) | 0.00437 (inactive) | inactive | 9.26% (inactive)
Cn1c(=O)c2c(nc(NCc3ccc4c(c3)OCO4)n2Cc2ccc(F)cc2)n(C)c1=O | 600 | 3.1% (inactive) | -39.4% (inactive) | 152 | -0.468 | -0.0841 | -0.555 | -2.91% (inactive) | -0.511 (inactive) | -8.9e-05 (inactive) | 0.00456 (inactive) | inactive | 2.97% (inactive)
Cc1ccc(C(=O)C2=C(O)C(=O)N(c3ncccn3)C2c2cccc(Cl)c2)o1 (stereo not given) | 472 | -8.1% (inactive) | -43% (inactive) | 177 | 0.573 | 0.527 | -0.321 | 0.671% (inactive) | -0.287 (inactive) | -2.1e-05 (inactive) | 0.00586 (inactive) | inactive | 1.33% (inactive)
